Experimental data published in ChEMBL document CHEMBL1795276, “Synthesis and biological testing of novel pyridoisothiazolones as histone acetyltransferase inhibitors” (Bioorg Med Chem, 2011).
Calls of active or inactive are those of the source. No cut-off for these calls is given here.

Legend:
[1] = target: T1, Histone acetyltransferase KAT2B (Homo sapiens, UniProt Q92831); experiment: Inhibition of histone acetylase activity of human recombinant PCAF expressed in Escherichia coli at 200 uM using biotinylated oligopeptide sequences from histone H4 (2-24) substrate by In-vitro time-resolved fluorescence immunosorbent acetyltransferase assay
In short: (§1)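 E. coli-expressed His-tagged human PCAF, Ni-NTA purified. Preincubated 10 min at 30 °C with inhibitor (DMSO solution) in HEPES 100 mM pH 7.5 with 0.1% BSA and 0.8% Triton X-100. Substrate was 20 pmol/well biotinylated H4 2–24 on streptavidin wells; 100 µM acetyl-CoA final; incubation steps 1 h at 30 °C. Acetylation read with anti-acetyl-lysine primary antibody and Eu-labelled anti-rabbit secondary, by time-resolved fluorescence at 340/615 nm; IC50 from RFU versus log concentration.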
Target sequence in this assay (Q92831 whole entry, looked up): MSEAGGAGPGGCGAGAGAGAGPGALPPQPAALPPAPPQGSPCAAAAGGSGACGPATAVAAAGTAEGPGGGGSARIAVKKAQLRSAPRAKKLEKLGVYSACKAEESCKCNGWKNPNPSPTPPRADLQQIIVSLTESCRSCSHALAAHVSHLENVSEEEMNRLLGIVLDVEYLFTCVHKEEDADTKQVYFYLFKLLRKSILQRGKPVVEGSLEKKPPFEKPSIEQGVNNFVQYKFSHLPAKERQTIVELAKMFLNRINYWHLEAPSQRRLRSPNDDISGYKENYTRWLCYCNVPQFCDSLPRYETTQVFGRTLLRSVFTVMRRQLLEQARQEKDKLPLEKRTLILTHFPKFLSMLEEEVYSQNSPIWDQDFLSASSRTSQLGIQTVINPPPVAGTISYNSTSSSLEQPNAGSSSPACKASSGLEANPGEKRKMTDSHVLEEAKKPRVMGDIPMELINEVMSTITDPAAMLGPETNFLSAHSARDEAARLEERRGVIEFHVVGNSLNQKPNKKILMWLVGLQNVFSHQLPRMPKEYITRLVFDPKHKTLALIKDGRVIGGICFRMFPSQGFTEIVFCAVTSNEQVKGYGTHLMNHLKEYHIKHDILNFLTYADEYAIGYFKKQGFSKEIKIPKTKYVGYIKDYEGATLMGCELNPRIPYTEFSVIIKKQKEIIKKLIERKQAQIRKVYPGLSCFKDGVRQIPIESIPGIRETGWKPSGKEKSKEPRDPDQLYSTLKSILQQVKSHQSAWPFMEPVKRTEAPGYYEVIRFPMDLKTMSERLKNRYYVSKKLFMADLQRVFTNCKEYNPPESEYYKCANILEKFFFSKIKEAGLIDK

[2] = target: T1, Histone acetyltransferase KAT2B; experiment: Inhibition of histone acetylase activity of human recombinant PCAF expressed in Escherichia coli at 300 uM using biotinylated oligopeptide sequences from histone H3 (1-21) substrate by In-vitro time-resolved fluorescence immunosorbent acetyltransferase assay
In short: (§2)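 His-tagged human PCAF from E. coli (IPTG induction at 18 °C overnight), purified on Ni-NTA and stored at pH 6.0. Enzyme was preincubated with inhibitor in DMSO for 10 min at 30 °C in HAT buffer pH 7.5 (0.1% BSA, 0.8% Triton X-100, 100 mM HEPES). Reaction on 20 pmol/well biotinylated H3 1–21 bound to a streptavidin plate, with 100 µM acetyl-CoA final, 1 h at 30 °C. Detection with anti-acetylhistone H3 antibody, then Eu-labelled secondary antibody; time-resolved fluorescence at 340/615 nm. IC50 from RFU plotted against log concentration.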
Target sequence in this assay (Q92831 whole entry, looked up): as above

[3] = target: T1, Histone acetyltransferase KAT2B; experiment: Inhibition of histone acetylase activity of human recombinant PCAF expressed in Escherichia coli at 50 uM using biotinylated oligopeptide sequences from histone H4 (2-24) substrate by In-vitro time-resolved fluorescence immunosorbent acetyltransferase assay; in short: as §1
Target sequence in this assay (Q92831 whole entry, looked up): as above

[4] = target: T1, Histone acetyltransferase KAT2B; experiment: Inhibition of histone acetylase activity of human recombinant PCAF expressed in Escherichia coli using biotinylated oligopeptide sequences from histone H3 (1-21) substrate by In-vitro time-resolved fluorescence immunosorbent acetyltransferase assay; in short: as §2
Target sequence in this assay (Q92831 whole entry): as the sequence (Q92831 whole entry, looked up) above

SK-N-SH [5] = experiment: Growth inhibition of human SK-N-SH cells at 20 uM by CellTiter-96 Aqueous Non-radioactive cell proliferation assay; assay type: functional; details: read-out: GI
In short: (§3)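 SK-N-SH neuroblastoma cells were grown in low-glucose DMEM with 10% FBS, 2 mM L-glutamine and 1% penicillin-streptomycin, and seeded at 5000/well. Compound or DMSO vehicle was added after 24 h, in triplicate.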

HCT-116 [6] = experiment: Growth inhibition of human HCT116 cells at 20 uM by CellTiter-96 Aqueous Non-radioactive cell proliferation assay; assay type: functional; details: read-out: GI
In short: (§4)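 HCT116 cells were grown in high-glucose DMEM with 10% FBS, 2 mM L-glutamine, 1% non-essential amino acids and penicillin-streptomycin, and seeded at 4000/well. After 24 h, compound or DMSO vehicle was added; triplicates per concentration.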

[7] = target: T1, Histone acetyltransferase KAT2B; experiment: Inhibition of histone acetylase activity of human recombinant PCAF expressed in Escherichia coli using biotinylated oligopeptide sequences from histone H4 (2-24) substrate by In-vitro time-resolved fluorescence immunosorbent acetyltransferase assay; in short: as §1
Target sequence in this assay (Q92831 whole entry): as the sequence (Q92831 whole entry, looked up) above

SK-N-SH [8] = experiment: Growth inhibition of human SK-N-SH cells by CellTiter-96 Aqueous Non-radioactive cell proliferation assay; assay type: functional; in short: as §3
HCT-116 [9] = experiment: Growth inhibition of human HCT116 cells by CellTiter-96 Aqueous Non-radioactive cell proliferation assay; assay type: functional; in short: as §4
[10] = target: T1, Histone acetyltransferase KAT2B; experiment: Inhibition of histone acetylase activity of human recombinant PCAF expressed in Escherichia coli at 50 uM using biotinylated oligopeptide sequences from histone H3 (1-21) substrate by In-vitro time-resolved fluorescence immunosorbent acetyltransferase assay; in short: as §2
Target sequence in this assay (Q92831 whole entry, looked up): as above

SK-N-SH [11] = experiment: Growth inhibition of human SK-N-SH cells at 25 uM by CellTiter-96 Aqueous Non-radioactive cell proliferation assay; assay type: functional; details: read-out: GI; in short: as §3
HCT-116 [12] = experiment: Growth inhibition of human HCT116 cells at 25 uM by CellTiter-96 Aqueous Non-radioactive cell proliferation assay; assay type: functional; details: read-out: GI; in short: as §4
MCF7 = experiment: Growth inhibition of human MCF7 cells by CellTiter-96 Aqueous Non-radioactive cell proliferation assay; assay type: functional
In short: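 MCF-7 cells were grown in RPMI-1640 with 10% FBS, 2 mM L-glutamine and penicillin-streptomycin, and seeded at 5000/well. Compounds or DMSO were added after 24 h; three replicates per concentration.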

SK-N-SH [13] = experiment: Growth inhibition of human SK-N-SH cells at 5 to 25 uM incubated for 6 to 72 hrs by CellTiter-96 Aqueous Non-radioactive cell proliferation assay; assay type: functional, cell-based
In short: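 Time course in SK-N-SH cells (5000/well, low-glucose DMEM with 10% FBS). Compound at 5, 10 or 25 µM was added 24 h after seeding, and growth was followed up to 72 h of incubation by CellTiter 96 AQueous absorbance, relative to DMSO control.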

[14] = target: T1, Histone acetyltransferase KAT2B; experiment: Inhibition of histone acetylase activity of human recombinant PCAF expressed in Escherichia coli at 10 uM using biotinylated oligopeptide sequences from histone H3 (1-21) substrate by In-vitro time-resolved fluorescence immunosorbent acetyltransferase assay; in short: as §2
Target sequence in this assay (Q92831 whole entry, looked up): as above

SK-N-SH [15] = experiment: Growth inhibition of human SK-N-SH cells at 10 uM by CellTiter-96 Aqueous Non-radioactive cell proliferation assay; assay type: functional; details: read-out: GI; in short: as §3
SK-N-SH [16] = experiment: Growth inhibition of human SK-N-SH cells at 40 uM by CellTiter-96 Aqueous Non-radioactive cell proliferation assay; assay type: functional; details: read-out: GI; in short: as §3
HCT-116 [17] = experiment: Growth inhibition of human HCT116 cells at 40 uM by CellTiter-96 Aqueous Non-radioactive cell proliferation assay; assay type: functional; details: read-out: GI; in short: as §4
[18] = target: T1, Histone acetyltransferase KAT2B; experiment: Inhibition of histone acetylase activity of human recombinant PCAF expressed in Escherichia coli at 25 uM using biotinylated oligopeptide sequences from histone H3 (1-21) substrate by In-vitro time-resolved fluorescence immunosorbent acetyltransferase assay; in short: as §2
Target sequence in this assay (Q92831 whole entry, looked up): as above

[19] = target: T1, Histone acetyltransferase KAT2B; experiment: Inhibition of histone acetylase activity of human recombinant PCAF expressed in Escherichia coli using biotinylated oligopeptide sequences from histone H3 (1-21) substrate in presence of 1 mmol/L DTT by In-vitro time-resolved fluorescence immunosorbent acetyltransferase assay
SK-N-SH [20] = experiment: Growth inhibition of human SK-N-SH cells at 100 uM by CellTiter-96 Aqueous Non-radioactive cell proliferation assay; assay type: functional; details: read-out: GI; in short: as §3
HCT-116 [21] = experiment: Growth inhibition of human HCT116 cells at 100 uM by CellTiter-96 Aqueous Non-radioactive cell proliferation assay; assay type: functional; details: read-out: GI; in short: as §4

Compound	IC50 [4]	GI50 (SK-N-SH [8])	inhibition of growth at 25 µM (HCT-116 [12])	also measured
C=C(C)C(C(=O)OC)n1scc(NCc2ccccc2)c1=O (stereo not given)	–	–	–	inhibition [1]: 20%; inhibition [2]: 48%
O=c1c2cccnc2sn1-c1ccc(Cl)c(Cl)c1	4.57 µM	–	–	inhibition [3]: 91%; inhibition of growth at 20 µM (SK-N-SH [5]): 37%; inhibition of growth at 20 µM (HCT-116 [6]): 56%
COc1cccc(-n2sc3ncccc3c2=O)c1	5.03 µM	–	–	–
O=c1c2cccnc2sn1-c1ccc([N+](=O)[O-])cc1	4.1 µM	–	–	IC50 [7]: 2.99 µM
O=c1c2cccnc2sn1Cc1ccc(Cl)c(Cl)c1	6.94 µM	9.53 µM	–	GI50 (HCT-116 [9]): 15.8 µM
O=c1c2ccc([N+](=O)[O-])cc2sn1Cc1ccccc1	7.66 µM	–	–	IC50 [7]: 51.3 µM
Cc1cc(C)c2c(=O)n(CC(=O)Nc3ccc(Cl)cc3)sc2n1	–	22.1 µM	–	inhibition [10]: 38%; GI50 (HCT-116 [9]): 35.8 µM
Cc1cnc2sn(-c3ccc(Oc4ccccc4)cc3)c(=O)c2c1	12.9 µM	–	29%	inhibition of growth at 25 µM (SK-N-SH [11]): 32%
O=c1c2cc([N+](=O)[O-])cnc2sn1-c1ccc(Br)cc1	4.91 µM	53.5 µM	–	IC50 [7]: 0.86 µM; GI50 (MCF7): 44.2 µM
O=c1c2cccnc2sn1Cc1ccc(F)cc1	86.3 µM	–	–	–
O=c1c2cccnc2sn1-c1ccc(Br)cc1	4.43 µM	–	–	–
O=c1c2cccnc2sn1-c1ccc(F)cc1	1.64 µM	10.3 µM	28%	IC50 [7]: 0.72 µM; GI50 (MCF7): 37.2 µM; growth inhibition (GI) (SK-N-SH [13]): Dose-dependent effect
O=c1c2cccnc2sn1Cc1ccc(C(F)(F)F)cc1	130 µM	0.48 µM	38%	IC50 [7]: 25.5 µM; GI50 (MCF7): 30.2 µM
O=c1c2cccnc2sn1Cc1ccccc1	23 µM	–	–	–
O=c1c2cc([N+](=O)[O-])cnc2sn1-c1ccc(Oc2ccccc2)cc1	–	–	< 10%	inhibition [14]: 48%; inhibition of growth at 25 µM (SK-N-SH [11]): < 5%
Cc1ccc(Cn2sc3ncccc3c2=O)cc1	27.9 µM	–	79%	inhibition of growth at 10 µM (SK-N-SH [15]): 31%
O=C(Cn1sc2cc(F)ccc2c1=O)Nc1nc(-c2ccccc2)cs1	–	–	–	inhibition [10]: 21%; inhibition of growth at 40 µM (SK-N-SH [16]): < 5%; inhibition of growth at 40 µM (HCT-116 [17]): < 5%
O=c1c2cccnc2[s+]([O-])n1Cc1ccc(Cl)c(Cl)c1 (stereo not given)	–	–	–	inhibition [10]: 11%
O=C1/C(=C/c2ccc3c(c2)OCO3)C(=S)SN1Cc1ccco1	–	–	–	inhibition [18]: < 5%
CCCCc1ccc(-n2sc3ncccc3c2=O)cc1	15.9 µM	8.93 µM	21%	–

Compound	IC50 [4]	GI50 (SK-N-SH [8])	inhibition of growth at 25 µM (HCT-116 [12])	also measured
O=c1c2cccnc2sn1-c1ccc(Cl)cc1	3.53 µM	16.1 µM	23%	inhibition [3]: 87%
CCCCc1ccc(-n2sc3ncc(-c4ccccc4)cc3c2=O)cc1	–	–	33%	inhibition [18]: 49%; inhibition of growth at 25 µM (SK-N-SH [11]): 55%
O=C1c2cccnc2S(=O)(=O)N1Cc1ccc(Cl)c(Cl)c1	–	–	–	inhibition [10]: 6%
O=c1c2ccccc2sn1-c1nc2ccccc2s1	–	–	–	inhibition [10]: 46%
COc1ccc(-n2sc3ncc([N+](=O)[O-])cc3c2=O)cc1	3.42 µM	–	–	IC50 [7]: 1.83 µM; inhibition [19]: inactive
Cc1cnc2sn(-c3ccc(Br)cc3)c(=O)c2c1	2.99 µM	21.3 µM	< 5%	–
O=c1c2cccnc2sn1Cc1ccc(F)c(F)c1	101 µM	–	–	–
O=c1c2cccnc2sn1Cc1ccc(Cl)cc1	17.5 µM	–	97%	inhibition of growth at 10 µM (SK-N-SH [15]): 20%
Cc1cnc2sn(-c3ccc([N+](=O)[O-])cc3)c(=O)c2c1	15.3 µM	–	–	IC50 [7]: 2.72 µM
COc1cccc(Cn2sc3ncccc3c2=O)c1	22.2 µM	–	42%	inhibition of growth at 10 µM (SK-N-SH [15]): 26%
COc1ccc(-n2sc3ncccc3c2=O)cc1	5.71 µM	19.2 µM	29%	–
O=c1c2cccnc2sn1-c1ccc(F)c(F)c1	5.9 µM	–	–	–
O=c1ccsn1-c1ccc(Cl)c([N+](=O)[O-])c1	4.8 µM	23.2 µM	–	–
O=c1c2cc([N+](=O)[O-])cnc2sn1-c1ccc([N+](=O)[O-])cc1	11.8 µM	–	–	IC50 [7]: 15.8 µM
Oc1nsc2ncccc12	–	–	–	inhibition [10]: 17%
Cc1ccc(-n2sc3ncccc3c2=O)cc1	4.63 µM	6.2 µM	20%	inhibition [3]: 75%
Cc1cc(C)c2c(=O)n(CC(=O)Nc3ccc(F)cc3C)sc2n1	–	25.7 µM	–	inhibition [10]: 48%; GI50 (HCT-116 [9]): 22.6 µM
COc1ccc(-n2sc3ncc(C)cc3c2=O)cc1	6.51 µM	12.2 µM	40%	–
O=c1c2cccnc2sn1-c1ccccc1	7.85 µM	–	–	inhibition [3]: 88%
Cc1ccc(-n2sc3cc(F)ccc3c2=O)cc1	3.69 µM	–	–	inhibition of growth at 100 µM (SK-N-SH [20]): 35%; inhibition of growth at 100 µM (HCT-116 [21]): 49%
